The source made the active and inactive calls. The rule behind the calls is not given here.
Columns and labels:
[1] = tested on: Trypanosoma brucei; assay: Inhibition of Trypanosoma brucei DPMS expressed in Escherichia coli assessed as residual enzyme activity at 1 mM relative to untreated control
How it was run: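 Recombinant full-length membrane-bound T. brucei DPMS in E. coli membranes (70 ng/ml total protein). Buffer: 50 mM Na–Hepes pH 7.4, 25 mM KCl, 5 mM MgCl2, 5 mM MnCl2, 0.1% n-octyl-glucopyranoside. Substrates: dehydrofarnesol-phosphate and GDP-[3H]Man. Inhibitor at 1 mM; 10 min at 30 °C. Lipids extracted in CHCl3:MeOH, butanol phase counted. Activity relative to a no-inhibitor control.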

[2] = Cytotoxicity against human HeLa cells assessed as growth inhibition at 1 mM by alamar blue assay; format: cell-based
How it was run: (§1)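 HeLa cells treated at 0.1 and 1.0 mM final; viability by Alamar Blue; inhibition expressed relative to a DMSO-only control.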

[3] = tested on: Trypanosoma brucei; assay: Antitrypanosomal activity against Trypanosoma brucei 427; format: functional; conditions: read-out: ED50 (the source's name)
How it was run: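 Bloodstream-form T. brucei strain 427 in culture; viability read by Alamar Blue; ED50 in μM; each experiment run at least in duplicate.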

[4] = tested on: Trypanosoma brucei; assay: Inhibition of glycosylphosphatidylinositol anchor biosynthesis in Trypanosoma brucei 117 cell-free system assessed as reduction of Manalpha1-6Manalpha1-4GlcNH2-PI formation formation; format: functional
How it was run: (§2)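 Cell-free GPI synthesis using bloodstream T. brucei variant 117 membranes, 1 × 10^7 cell equivalents per assay. Membranes washed in Hepes pH 7.4/KCl/MgCl2 buffer with TLCK and leupeptin. Reaction in buffer with MnCl2, tunicamycin and dithiothreitol. Labelled with GDP-[3H]Man plus 1 mM UDP-GlcNAc. Inhibitor in DMSO, 1 mM final.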

[5] = tested on: Trypanosoma brucei; assay: Inhibition of glycosylphosphatidylinositol anchor biosynthesis in Trypanosoma brucei 117 cell-free system assessed as reduction of Manalpha1-4GlcNH2-PI formation; format: functional; how it was run: as §2
[6] = tested on: Trypanosoma brucei; assay: Inhibition of glycosylphosphatidylinositol anchor biosynthesis in Trypanosoma brucei 117 cell-free system assessed as reduction of ethanolamine-P-Manalpha1-2Manalpha1-6Manalpha1-4GlcNH2-PI formation; format: functional; how it was run: as §2
[7] = tested on: Trypanosoma brucei; assay: Inhibition of Trypanosoma brucei 117 DPMS-mediated glycosylphosphatidylinositol anchor biosynthesis assessed as reduction of dolicholphosphate-mannose formation; how it was run: as §2
[8] = tested on: Trypanosoma brucei; assay: Inhibition of glycosylphosphatidylinositol anchor biosynthesis in Trypanosoma brucei 117 cell-free system assessed as reduction of Manalpha1-2Manalpha1-6Manalpha1-4GlcNH2-PI formation; format: functional; how it was run: as §2
[9] = tested on: Trypanosoma brucei; assay: Inhibition of glycosylphosphatidylinositol anchor biosynthesis in Trypanosoma brucei 117 cell-free system assessed as reduction of Manalpha1-2Manalpha1-6Manalpha1-4GlcNH2-(acyl)PI formation; format: functional; how it was run: as §2
[10] = Cytotoxicity against human HeLa cells by alamar blue assay; format: cell-based; conditions: read-out: ED50 (the source's name); how it was run: as §1

For `C#Cc1ccc(/C=C2\SC(=S)N(CC(=O)O)C2=O)cc1`, the Activity [1] was 94%, the inhibition at 1000 µM [2] was 20% and the EC50 [3] was > 1000 µM.

With `O=C(O)CN1C(=O)/C(=C/c2ccc(Cl)cc2)SC1=S` the Activity [1] was 86% and the EC50 [3] was 398 µM.

For `O=C(O)CN1C(=O)/C(=C/c2ccccc2O)SC1=S`, the inhibition [4] was “Active”, the inhibition [5] was “Active” and the inhibition [6] was “Active”. The inhibition [7] was “inactive”, the Activity [1] was 23% and the inhibition [8] was “Active”. The inhibition [9] was “Active”, the CC50 [10] was > 1 mM and the EC50 [3] was 107 µM.

With `O=C(O)CN1C(=O)/C(=C/c2ccc(OCc3ccccc3)c(OCc3ccccc3)c2)SC1=S` the inhibition [4] was “Active”, the inhibition [5] was “Active” and the inhibition [6] was “Active”. The inhibition [7] was “Active”, the Activity [1] was 20% and the inhibition [8] was “Active”. The inhibition [9] was “Active”, the CC50 [10] was > 1 mM and the EC50 [3] was 492 µM.

For `O=C(O)CN1C(=O)/C(=C/c2ccccc2)SC1=S`, the Activity [1] was 42%, the CC50 [10] was > 1 mM and the EC50 [3] was 232 µM.

In the case of `O=C(O)CN1C(=O)/C(=C/c2ccc(OCc3ccccc3)cc2)SC1=S`, the inhibition [4] is reported as “Active”, the inhibition [5] is reported as “Active” and the inhibition [6] is reported as “Active”. The inhibition [7] was “inactive”, the Activity [1] was 10% and the inhibition [8] was “Active”. The inhibition at 1000 µM [2] was 20%, the inhibition [9] was “Active” and the CC50 [10] was > 1 mM. It also gave an EC50 [3] of 338 µM.

In the case of `O=C(O)CN1C(=O)/C(=C/c2ccc(O)cc2)SC1=S`, the inhibition [4] is reported as “Active”, the inhibition [5] is reported as “Active” and the inhibition [6] is reported as “Active”. The inhibition [7] was “Active”, the Activity [1] was 70% and the inhibition [8] was “Active”. The inhibition [9] was “Active”, the CC50 [10] was > 1 mM and the EC50 [3] was 427 µM.

For `O=C(O)CN1C(=O)/C(=C/c2cccc(OCc3ccccc3)c2)SC1=S`, the Activity [1] was 23%, the CC50 [10] was > 1 mM and the EC50 [3] was 96 µM.

Compound `N#Cc1ccc(/C=C2\SC(=S)N(CC(=O)O)C2=O)cc1` has an Activity [1] of 73% and an EC50 [3] of 244 µM.

For `O=C(O)CN1C(=O)/C(=C/c2cccc(O)c2)SC1=S`, the Activity [1] was 90% and the EC50 [3] was 345 µM.

Source: ChEMBL document CHEMBL1153287, “First small molecular inhibitors of T. brucei dolicholphosphate mannose synthase (DPMS), a validated drug target in African sleeping sickness” (Bioorg Med Chem Lett, 2009)
